Converted amounts (≈) assume the structure as drawn.
How the values were obtained:
Type in all cases: functional
Staphylococcus aureus [1] = assay: Antibacterial activity against Staphylococcus aureus at 100 ug/disk after 24 hrs by disk diffusion method; settings: read-out: IZ
Procedure, shortened: (§1)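 Agar disc diffusion on nutrient agar with NCIM bacteria. 6 mm sterile paper discs moistened with compound in DMSO (100 or 200 μg/disc) placed on pre-inoculated plates. Incubated at 37 °C; growth-inhibition zone diameter measured after 24 h. Chloramphenicol control.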

Staphylococcus aureus [2] = assay: Antibacterial activity against Staphylococcus aureus at 200 ug/disk after 24 hrs by disk diffusion method; settings: read-out: IZ; procedure, shortened: as §1
Bacillus subtilis [3] = assay: Antibacterial activity against Bacillus subtilis at 100 ug/disk after 24 hrs by disk diffusion method; settings: read-out: IZ; procedure, shortened: as §1
Bacillus subtilis [4] = assay: Antibacterial activity against Bacillus subtilis at 200 ug/disk after 24 hrs by disk diffusion method; settings: read-out: IZ; procedure, shortened: as §1
Klebsiella pneumoniae [5] = assay: Antibacterial activity against Klebsiella pneumoniae at 100 ug/disk after 24 hrs by disk diffusion method; settings: read-out: IZ; procedure, shortened: as §1
Klebsiella pneumoniae [6] = assay: Antibacterial activity against Klebsiella pneumoniae at 200 ug/disk after 24 hrs by disk diffusion method; settings: read-out: IZ; procedure, shortened: as §1
Proteus vulgaris [7] = assay: Antibacterial activity against Proteus vulgaris at 100 ug/disk after 24 hrs by disk diffusion method; settings: read-out: IZ; procedure, shortened: as §1
Proteus vulgaris [8] = assay: Antibacterial activity against Proteus vulgaris at 200 ug/disk after 24 hrs by disk diffusion method; settings: read-out: IZ; procedure, shortened: as §1
Fusarium solani [9] = assay: Antifungal activity against Fusarium solani at 100 ug/disk after 48 hrs by disk diffusion method; settings: read-out: IZ
Procedure, shortened: (§2)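 Fungi from NCIM on nutrient agar plates, pre-inoculated. 6 mm paper discs carrying 100 or 200 μg compound in DMSO applied. Plates incubated at 37 °C and inhibition zone diameter measured at 48 h. Ketoconazole control.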

Fusarium solani [10] = assay: Antifungal activity against Fusarium solani at 200 ug/disk after 48 hrs by disk diffusion method; settings: read-out: IZ; procedure, shortened: as §2
Curvularia lunata [11] = assay: Antifungal activity against Curvularia lunata at 100 ug/disk after 48 hrs by disk diffusion method; settings: read-out: IZ; procedure, shortened: as §2
Curvularia lunata [12] = assay: Antifungal activity against […] lunata at 200 ug/disk after 48 hrs by disk diffusion method; settings: read-out: IZ; procedure, shortened: as §2
Aspergillus niger [13] = assay: Antifungal activity against Aspergillus niger at 100 ug/disk after 48 hrs by disk diffusion method; settings: read-out: IZ; procedure, shortened: as §2
Aspergillus niger [14] = assay: Antifungal activity against Aspergillus niger at 200 ug/disk after 48 hrs by disk diffusion method; settings: read-out: IZ; procedure, shortened: as §2
[15] = Antioxidant activity assessed as inhibition of nitric oxide production at 100 uM
Procedure, shortened: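 Sodium nitroprusside ([…]) in phosphate buffer pH 7.4 incubated with 100 μM compound (dioxane/methanol) at 25 °C for 120 min; solvent-only control. Aliquots mixed 1:1 with Griess reagent (1% sulfanilamide, 0.1% N-naphthylethylenediamine, 2% phosphoric acid). Absorbance at 546 nm, triplicate.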

[16] = tested on: Radical scavenging activity; assay: Antioxidant activity assessed as DPPH radical scavenging activity at 100 uM
Procedure, shortened: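 Compound (100 μM) added to 100 μM DPPH in dioxane/ethanol. Kept at ambient temperature 20 min, then absorbance read at 517 nm. Percent DPPH scavenging taken from difference between test and control.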

[17] = Antioxidant activity assessed as increase in reducing power at 100 uM
Procedure, shortened: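 Oyaizu method. Compound at 100 μM in methanol mixed with 0.2 M phosphate buffer pH 6.6 and 1% potassium ferricyanide, 50 °C for 20 min. 10% TCA added, then centrifuged 3000 rpm for 10 min. Upper layer mixed with water and 0.1% FeCl3; absorbance read at 700 nm.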

Fusarium solani [18] = assay: Antifungal activity against Fusarium solani after 48 hrs by microdilution susceptibility assay
Procedure, shortened: (§3)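 Fungal strains from NCIM. Microdilution: stocks at 800 μg/ml in DMSO, two-fold dilutions 400 down to 6.25 μg/ml, wells inoculated with fungal suspension, incubated 36 °C for 48 h. MIC read as lowest concentration without turbidity. Ketoconazole reference.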

Curvularia lunata [19] = assay: Antifungal activity against Curvularia lunata after 48 hrs by microdilution susceptibility assay; procedure, shortened: as §3
Aspergillus niger [20] = assay: Antifungal activity against Aspergillus niger after 48 hrs by microdilution susceptibility assay; procedure, shortened: as §3
Staphylococcus aureus [21] = assay: Antibacterial activity against Staphylococcus aureus after 24 hrs by microdilution susceptibility assay
Procedure, shortened: (§4)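 Bacterial strains from NCIM. Broth microdilution: stocks at 800 μg/ml in DMSO, two-fold dilutions 400, 200, 100 ... 6.25 μg/ml, wells inoculated with bacterial suspension, 36 °C for 24 h. MIC = lowest concentration with no turbidity (no visible growth). Chloramphenicol as reference.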

Bacillus subtilis [22] = assay: Antibacterial activity against Bacillus subtilis after 24 hrs by microdilution susceptibility assay; procedure, shortened: as §4
Klebsiella pneumoniae [23] = assay: Antibacterial activity against Klebsiella pneumoniae after 24 hrs by microdilution susceptibility assay; procedure, shortened: as §4
Proteus vulgaris [24] = assay: Antibacterial activity against Proteus vulgaris after 24 hrs by microdilution susceptibility assay; procedure, shortened: as §4

Row | Compound | zone of inhibition at 100 µg/disc (Staphylococcus aureus [1]) [mm] | zone of inhibition at 200 µg/disc (Staphylococcus aureus [2]) [mm] | zone of inhibition at 100 µg/disc (Bacillus subtilis [3]) [mm] | zone of inhibition at 200 µg/disc (Bacillus subtilis [4]) [mm] | zone of inhibition at 100 µg/disc (Klebsiella pneumoniae [5]) [mm] | zone of inhibition at 200 µg/disc (Klebsiella pneumoniae [6]) [mm] | zone of inhibition at 100 µg/disc (Proteus vulgaris [7]) [mm] | zone of inhibition at 200 µg/disc (Proteus vulgaris [8]) [mm] | zone of inhibition at 100 µg/disc (Fusarium solani [9]) [mm] | zone of inhibition at 200 µg/disc (Fusarium solani [10]) [mm] | zone of inhibition at 100 µg/disc (Curvularia lunata [11]) [mm] | zone of inhibition at 200 µg/disc (Curvularia lunata [12]) [mm] | zone of inhibition at 100 µg/disc (Aspergillus niger [13]) [mm] | zone of inhibition at 200 µg/disc (Aspergillus niger [14]) [mm] | inhibition [15] [%] | inhibition [16] [%] | inhibition [17] [%] | further results
1 | Cc1ccc(S(=O)(=O)c2c[nH]cc2S(=O)(=O)CC2=NCCO2)cc1 | 12 | 15 | 13 | 14 | 10 | 13 | 11 | 13 | 18 | 20 | 17 | 21 | 17 | 21 | 78.5 | 76.1 | 77.3 | –
2 | Cc1ccc(S(=O)(=O)/C=C/S(=O)(=O)CC2=NCCO2)cc1 | 10 | 13 | 9 | 11 | – | – | – | – | 14 | 17 | 18 | 19 | 14 | 16 | 74.2 | 73.9 | 73.5 | –
3 | CC(=O)N1CCN(c2ccc(OCC3COC(Cn4ccnc4)(c4ccc(Cl)cc4Cl)O3)cc2)CC1 (stereo unspecified) [KETOCONAZOLE] | – | – | – | – | – | – | – | – | 38 | 42 | 41 | 44 | 36 | 39 | – | – | – | MIC (Fusarium solani [18]): 12.5 µg/mL (≈ 23.5 µM); MIC (Curvularia lunata [19]): 6.25 µg/mL (≈ 11.8 µM); MIC (Aspergillus niger [20]): 6.25 µg/mL (≈ 11.8 µM)
4 | O=C1O[C@H]([C@@H](O)CO)C(O)=C1O | – | – | – | – | – | – | – | – | – | – | – | – | – | – | 96.9 | 95.4 | – | –
5 | Cc1ccc(S(=O)(=O)c2c[nH]cc2S(=O)(=O)CC2=NCCS2)cc1 | 23 | 26 | 22 | 24 | 20 | 21 | 17 | 19 | 29 | 31 | 28 | 32 | 31 | 35 | 23.7 | 23.2 | 22.9 | –
6 | O=S(=O)(/C=C/S(=O)(=O)c1ccccc1)CC1=NCCO1 | 11 | 13 | 10 | 12 | – | – | – | – | 14 | 15 | 16 | 18 | 17 | 19 | 82.1 | 83.7 | 79.5 | –
7 | O=S(=O)(/C=C/S(=O)(=O)c1ccc(Cl)cc1)CC1=NCCO1 | 13 | 15 | 12 | 14 | 10 | 12 | 9 | 10 | 16 | 19 | 18 | 20 | 17 | 20 | 85.5 | 86.6 | 82.7 | –
8 | O=S(=O)(CC1=NCCO1)c1c[nH]cc1S(=O)(=O)c1ccccc1 | 15 | 19 | 16 | 18 | 14 | 17 | 13 | 15 | 18 | 22 | 19 | 23 | 20 | 22 | 87.7 | 88.3 | 86.8 | –
9 | Cc1cc(C(C)(C)C)c(O)c(C(C)(C)C)c1 | – | – | – | – | – | – | – | – | – | – | – | – | – | – | – | – | 92.3 | –
10 | O=S(=O)(CC1=NCCO1)c1c[nH]cc1S(=O)(=O)c1ccc(Cl)cc1 | 17 | 19 | 16 | 19 | 15 | 17 | 12 | 14 | 21 | 23 | 20 | 23 | 21 | 22 | 92.1 | 91.5 | 89.4 | –
11 | O=S(=O)(/C=C/S(=O)(=O)c1ccc(Cl)cc1)CC1=NCCS1 | 27 | 28 | 29 | 31 | 22 | 23 | 21 | 22 | 29 | 31 | 24 | 28 | 27 | 29 | 32.3 | 33.5 | 28.3 | –
12 | O=C(N[C@H](CO)[C@H](O)c1ccc([N+](=O)[O-])cc1)C(Cl)Cl [CHLORAMPHENICOL] | 35 | 41 | 38 | 44 | 37 | 42 | 42 | 45 | – | – | – | – | – | – | – | – | – | MIC (Staphylococcus aureus [21]): 6.25 µg/mL (≈ 19.3 µM); MIC (Bacillus subtilis [22]): 6.25 µg/mL (≈ 19.3 µM); MIC (Klebsiella pneumoniae [23]): 6.25 µg/mL (≈ 19.3 µM); MIC (Proteus vulgaris [24]): 12.5 µg/mL (≈ 38.7 µM)
13 | Cc1ccc(S(=O)(=O)/C=C/S(=O)(=O)CC2=NCCS2)cc1 | 20 | 23 | 19 | 21 | 17 | 20 | 15 | 18 | 22 | 25 | 21 | 24 | 20 | 23 | 21.7 | 22.2 | 21.2 | –
14 | O=S(=O)(/C=C/S(=O)(=O)c1ccccc1)CC1=NCCS1 | 21 | 24 | 22 | 23 | 19 | 21 | 17 | 18 | 26 | 29 | 24 | 26 | 26 | 28 | 30.4 | 29.3 | 29.3 | –
